TAAR1 antag: human TAAR1 antagonism. Q96RJ0. CHO RD-HGA16 TAAR1, Fluo-8 calcium fluorescence, antagonist. inhibition, % at 3 µM. 360,000 tested, 1.5% active. AID 624466;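 active means inhibition above a per-plate cutoff, the mean inhibition of test compounds on that plate plus 3 SD, cut at about 49% in these data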;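 further: 0% = DMSO plus EC80 beta-PEA response and 100% = DMSO alone without agonist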
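Material: RD-HGA16 CHO cells with stable hTAAR1 and Gα16; Dosing: single nominal final test compound concentration of 3 µM; Schedule: seeding 17-24 h prior, 75-min 37 °C, 30-min RT dye loading; Detection: kinetic Fluo-8 calcium fluorescence measurement; Measure: % inhibition from peak post-agonist over basal fluorescence ratio; Benchmarks: vehicle and agonist controls.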
OX1R antag-1: blocks the human orexin 1 receptor. inhibition, % at 5 µM. 330,000 tested, 0.43% active. CHO/OX1R cells, Fluo-8 calcium fluorescence, orexin A;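 active means inhibition above its plate's threshold, mean inhibition of all tested compounds on the plate plus 3 SD, cut at about 37% in these data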;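 further: 0% = orexin A challenge wells and 100% = SB-334867-A antagonist wells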
Target sequence (O43613 whole entry, looked up): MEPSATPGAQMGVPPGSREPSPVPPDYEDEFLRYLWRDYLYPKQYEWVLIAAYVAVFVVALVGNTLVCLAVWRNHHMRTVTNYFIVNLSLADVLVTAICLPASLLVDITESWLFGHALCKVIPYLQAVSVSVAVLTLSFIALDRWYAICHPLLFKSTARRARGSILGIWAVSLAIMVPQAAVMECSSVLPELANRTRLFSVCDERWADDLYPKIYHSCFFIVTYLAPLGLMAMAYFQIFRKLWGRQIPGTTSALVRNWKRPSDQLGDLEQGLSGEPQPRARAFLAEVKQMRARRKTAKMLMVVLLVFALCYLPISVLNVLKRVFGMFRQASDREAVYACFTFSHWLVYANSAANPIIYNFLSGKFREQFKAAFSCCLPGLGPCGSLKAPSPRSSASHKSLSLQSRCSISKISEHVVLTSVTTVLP
GalR3 antag: blocks the human galanin receptor 3. O60755. HEK293 GalR3-CNG cAMP membrane potential fluorescence; galR3 body fused to GalR1 C-terminus. inhibition, % at 3 µM. 360,000 tested, 0.44% active. AID 651719;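 active means inhibition above the screen-wide average plus 3 SD, cut at about 13% in these data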;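 further: forskolin and galanin both at EC90 stimulate the cells; cAMP rise reported by CNG channel membrane potential dye signal; 0% = forskolin plus galanin with DMSO and 100% = forskolin alone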
Target sequence (O60755 1-299 limits assumed): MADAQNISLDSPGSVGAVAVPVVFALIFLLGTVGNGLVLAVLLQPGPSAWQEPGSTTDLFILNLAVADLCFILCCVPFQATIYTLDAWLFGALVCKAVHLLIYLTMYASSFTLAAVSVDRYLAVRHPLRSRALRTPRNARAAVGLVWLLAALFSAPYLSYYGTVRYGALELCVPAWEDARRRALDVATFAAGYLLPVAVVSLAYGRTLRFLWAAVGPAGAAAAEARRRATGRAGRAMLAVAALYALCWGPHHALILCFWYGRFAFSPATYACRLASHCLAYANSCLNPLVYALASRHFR
CHO parental Ca: signal in parental CHO cells, OX1R antagonist counter-screen. inhibition, % at 5.6 µM. 330,000 tested, 0.63% active. parental CHO-K1, ATP-induced calcium, Fluo-8 fluorescence;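 active means inhibition above that plate's mean sample inhibition plus 3 SD, cut at about 26% in these data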;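 further: 0% = ATP-challenged DMSO wells and 100% = DMSO wells without ATP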
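Test system: parental CHO cells; detection: calcium-sensitive Fluo-8 fluorescence; evaluation: percent inhibition of calcium signal; also added: ATP as calcium-mobilizing challenge; repeats: one well per compound; control set: ATP-challenged DMSO wells low, unchallenged DMSO wells high; compound: single nominal dose of 5.6 µM per compound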
OX1R antag-2: antagonists of human orexin 1 receptor (OX1R); O43613; 330,000 tested, 1.8% active; AID 485270; OX1R-expressing cells, FRET antagonist read-out; inhibition, % at 6.6 µM; in the data active means inhibition mostly above about 38%, no sharp cut-off; inactive means mostly below about 40%;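 further: 0% = agonist challenge alone and 100% = reference antagonist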
TAAR1 agonist: human TAAR1 agonism; Q96RJ0; CHO RD-HGA16 TAAR1, Fluo-8 calcium fluorescence; vehicle wells 0%, saturating PEA agonist 100%; activation, % at 3 µM; 360,000 tested, 0.99% active; AID 624467;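 active means activation above the mean activation of all test compounds in the run plus 3 SD, cut at about 38% in these data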
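Repeats: no replicates (n 1) | Material: CHO-derived RD-HGA16 cells with stable Gα16 and human TAAR1 | Technique: Kinetic Fluo-8 calcium fluorescence | Schedule: 17-24 h seeding, 75 min 37 °C dye, 30 min RT | Evaluation: % activation from peak over basal fluorescence ratio, DMSO-to-PEA scaled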
TAAR1 ag confirm: human TAAR1 agonism, confirmed; 2,400 tested, 82% active; shares compounds with TAAR1 agonist; activation, % at 3 µM; CHO RD-HGA16 TAAR1, Fluo-8 calcium fluorescence; scaled: DMSO 0%, maximal phenethylamine 100%; AID 651783;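 active means activation above a cutoff set at the run's mean compound activation plus 3 SD, cut at about 39% in these data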
Ga16 ag counter: nonselective agonism, TAAR1 counter-screen; 2,400 tested, 50% active; activation, % at 3 µM; CHO-Ga16 parental, Fluo-8 calcium fluorescence; normalized to maximal ATP response, DMSO zero; shares compounds with TAAR1 agonist;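 active means activation above the run cutoff, the mean activation over all tested wells plus 3 SD, cut at about 12% in these data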;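 further: 0% = DMSO wells and 100% = maximal ATP response on the peak over basal ratio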
TAAR1 desensitize: counter-screen for human TAAR1 agonists: agonists that desensitize TAAR1 | shares compounds with TAAR1 agonist | CHO RD-HGA16 hTAAR1, Fluo-8 calcium, beta-PEA response inhibition | inhibition, % at 3 µM | 2,400 tested, 46% active | AID 651951;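 active means inhibition above the run cutoff, the mean inhibition of all test compounds plus 3 SD, cut at about 49% in these data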;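 further: beta-PEA stimulus applied at its EC80; loss of beta-PEA calcium signal after compound pretreatment read as receptor desensitization; 0% = DMSO with beta-PEA at EC80 and 100% = DMSO alone without agonist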
Ga16 antag count: nonselective Ga16 antagonism, counter-screen; 2,400 tested, 39% active; CHO-Ga16 ATP-induced calcium, Fluo-8 fluorescence; AID 651952; shares compounds with TAAR1 agonist; inhibition, % at 3 µM;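 active means inhibition above the plate's mean compound inhibition plus 3 SD, computed per plate, cut at about 22% in these data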;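 further: 0% = EC80 ATP with DMSO and 100% = DMSO wells without ATP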
* hit, by the source's call; · = not tested or not shown. Most compounds without a hit are left out; they make up all but 4.2% or so of the library.

SMILES	TAAR1 antag	OX1R antag-1	GalR3 antag	CHO parental Ca	OX1R antag-2	TAAR1 agonist	TAAR1 ag confirm	Ga16 ag counter	TAAR1 desensitize	Ga16 antag count
Cc1cc(NS(=O)(=O)c2ccccc2)c(C)c(Cl)c1O	8	-4	3	-6	6	55*	67*	26*	39	19
CN1\C(=C/C=C/C=C/C=[N+](C)C)C(C)(C)c2ccccc21	109*	·	-9	·	·	715*	81*	110*	69*	75*
Cc1ccc2[nH]c(=O)c(CN(CCc3ccccc3)C(c3nnnn3Cc3ccco3)C(C)C)cc2c1 (stereo not drawn)	3	-29	4	-4	25	71*	62*	0	18	6
FC(F)(F)c1nnc2c(Sc3ccccn3)nc3ccccc3n12	8	-24	-3	-6	15	0	·	·	·	·
Nc1nc(Nc2ccccc2)sc1C(=O)c1ccccc1	-33	-51	-8	-42	26	68*	50*	23*	6	-2
O=C(N[C@H](C(=O)N1CCC[C@H]1C(=O)NCCc1ccccc1Cl)c1ccccc1)c1cccs1	·	·	-4	·	·	·	·	5	·	10
COC(=O)/C=C1\SC(=Nc2ccc(Cl)c(Cl)c2)NC1=O	12	-26	-5	-16	9	3	·	·	·	·
CN(CCC#N)S(=O)(=O)c1ccc2[nH]cc(C(=O)NCCc3ccccc3)c(=O)c2c1	12	-8	1	-15	15	54*	73*	0	20	6
Cc1ccccc1Nc1nc(N)nc(CSc2nnc3sc4ccccc4n23)n1	2	-18	-3	2	2	12	·	·	·	·
COc1ccc(CC(N)c2csc(Nc3nccc(C(F)(F)F)n3)n2)cc1 (stereo not drawn)	22	·	-7	·	·	52*	53*	21*	28	23*
COc1ccccc1CCn1cnc(-c2ccc(Br)cc2)c1CC(C)C	71*	·	-5	·	·	65*	82*	2	56*	10
COc1ccc(CC(N)c2csc(Nc3ccc(C(=O)c4ccccc4)cc3)n2)cc1 (stereo not drawn)	33	·	-4	·	·	51*	39*	27*	31	38*
CC(=O)Nc1ccc(-c2cc(-c3ccc(NC(C)=O)cc3)nc(-c3ccccc3)n2)cc1	1	-2	-12	-3	15	4	·	·	·	·
O=C(Nc1ccccc1)Nc1ccc2ncoc2c1	6	3	2	4	26	59*	88*	9	61*	12
COc1ccc(O)c(/C=N/NC(=O)c2c(C)nnn2-c2nonc2N)c1	-6	-27	-1	-5	27	0	·	·	·	·
CC(C)c1ccc(NC(=O)Nc2nc(C(N)C3CCCCC3)cs2)cc1 (stereo not drawn)	6	·	-6	·	·	55*	42*	29*	33	46*
Cc1cc(C)c2c(=O)n(CC(=O)Nc3ccc(Br)c(C)c3)sc2n1	53*	-5	-3	-2	15	86*	100*	68*	71*	64*
Cn1c2ccccc2c(=O)c2ccc(NCCc3cccs3)cc21	63*	6	-7	-3	40	49*	55*	5	51*	32*
CCC(C)(C)n1nnnc1C(c1ccc(O)c(OC)c1)N1CCc2ccccc2C1 (stereo not drawn)	92*	-22	-3	-8	10	104*	106*	15*	100*	12
CC(=O)Nc1ccc(NC(=O)Nc2ccccc2)cc1	·	2	-12	5	-8	·	·	6	·	13
O=C(OCC(=O)N(Cc1ccccc1)C1CCS(=O)(=O)C1)c1cc2c(s1)CCCC2 (stereo not drawn)	4	-23	-1	-10	20	7	·	·	·	·
CCc1ccc(OCC2NCCc3cc(OC)c(OC)cc32)cc1 (stereo not drawn)	-18	-10	-7	-9	9	4	·	·	·	·
COc1cccc(-c2ccc(-c3noc(-c4ccccc4F)n3)c(OC)n2)c1	-1	-21	-6	-9	9	9	·	·	·	·
COC(=O)C1=C(C)N(Cc2cccc(C(F)(F)F)c2)C(=NCc2ccc(OC)cc2)NC1c1cccc(F)c1 (stereo not drawn)	55*	·	-6	·	·	43*	42*	24*	51*	42*
CCOC(=O)CSc1nc2sc3c(c2c(=O)n1C1CCCCC1)CCN(C)C3	20	-48	0	-38	19	1	·	·	·	·
SMILES	TAAR1 antag	OX1R antag-1	GalR3 antag	CHO parental Ca	OX1R antag-2	TAAR1 agonist	TAAR1 ag confirm	Ga16 ag counter	TAAR1 desensitize	Ga16 antag count
C=CCN1[C@@H](C)[C@H](c2ccccc2)Oc2cccc(NCCc3ccccc3)c2S1(=O)=O	36	·	-1	·	·	97*	72*	1	19	9
O=C(Nc1ccc(F)cc1)C1C2CCC3C(CCC21)C3(Cl)Cl (stereo not drawn)	35	27	-2	-19	14	-1	·	·	·	·
CC1=CC(C)(C)N(C(=O)c2ccccc2)c2ccc(C)cc21	52*	·	-6	·	·	65*	71*	42*	69*	52*
C[C@H]1CC[C@@]2(O[C@H](CCO)C[C@@H](O)[C@@H]2O)O1	-1	-8	1	-5	13	11	·	·	·	·
C/C(NCCc1ccc(O)cc1)=C1/CCOC1=O	83*	·	-4	·	·	83*	91*	3	69*	-6
Cc1c(CNCC(C)c2ccccc2)c(C(=O)O)c(C)n1Cc1ccccc1 (stereo not drawn)	6	-11	2	-19	22	90*	78*	2	18	-2

Assay outcomes from PubChem BioAssay.
